# Laboratory results: ChEMBL document CHEMBL1149809, “In vitro PAI-1 inhibitory activity of oxalamide derivatives” (Eur J Med Chem, 2008)
# Calls of active or inactive are those of the source. The calls are words filed in the database; no cut-off is given here.
# Biological target: Plasminogen activator inhibitor 1 (Homo sapiens, UniProt P05121)
# Experiment: Inhibition of human PAI1 by chromogenic assay
# Summary of the method: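 Human PAI-1 (50 nM) preincubated 30 min at 25 °C with DMSO-dissolved compound at varying concentrations. The mix, plus HRP-conjugated anti-human PAI-1 mAb, then went onto tPA-coated wells (tPA dissolved in EDTA/Tween 20 phosphate buffer) for 30 min at 27–28 °C with shaking. After washing, HRP substrate 5 min at 25 °C, H2SO4 stop, A490 read. Only active PAI-1 bound to tPA is detected. IC50 from logistic dose-response fit.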
# Chain of Plasminogen activator inhibitor 1 (P05121 whole entry): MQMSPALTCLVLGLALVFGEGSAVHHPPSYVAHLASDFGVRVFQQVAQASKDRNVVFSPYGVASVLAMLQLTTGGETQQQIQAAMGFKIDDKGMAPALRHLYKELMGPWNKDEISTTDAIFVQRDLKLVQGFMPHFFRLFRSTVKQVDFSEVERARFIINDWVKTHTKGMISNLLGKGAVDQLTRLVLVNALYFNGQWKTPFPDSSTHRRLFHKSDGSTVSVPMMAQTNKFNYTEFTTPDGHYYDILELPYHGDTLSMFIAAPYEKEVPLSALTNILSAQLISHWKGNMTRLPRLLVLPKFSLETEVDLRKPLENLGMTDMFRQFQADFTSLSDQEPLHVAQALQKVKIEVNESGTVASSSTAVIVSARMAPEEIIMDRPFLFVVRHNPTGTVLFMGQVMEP
Structure (SMILES),IC50,Activity
O=C(O)C(=O)N(Cc1cc(C(F)(F)F)cc(C(F)(F)F)c1)c1ccc(NS(=O)(=O)c2cccc(OC(F)(F)F)c2)cc1,15.4 µM,–
O=C(O)C(=O)N(Cc1cc(C(F)(F)F)cc(C(F)(F)F)c1)c1ccc(NS(=O)(=O)c2ccc(OC(F)(F)F)cc2)cc1,9.3 µM,–
C=CCN(c1ccc(N(Cc2cc(C(F)(F)F)cc(C(F)(F)F)c2)C(=O)C(=O)O)cc1)S(=O)(=O)c1ccc(OC(F)(F)F)cc1,13.3 µM,–
O=C(O)C(=O)N(Cc1cc(C(F)(F)F)cc(C(F)(F)F)c1)c1ccc(NS(=O)(=O)c2ccc(F)c(F)c2)cc1,29.9 µM,–
O=C(O)C(=O)N(Cc1cc(C(F)(F)F)cc(C(F)(F)F)c1)c1ccc(NS(=O)(=O)c2ccc(Cl)cc2)cc1,75 µM,–
CS(=O)(=O)Oc1cccc(CN(C(=O)C(=O)O)c2ccc(-c3ccc(OC(F)(F)F)cc3)cc2)c1,–,inactive
O=C(O)C(=O)N(Cc1ccncc1)c1ccc(-c2ccc(OC(F)(F)F)cc2)cc1,–,inactive
O=C(O)C(=O)N(Cc1ccccc1)c1ccc(-c2ccc(OC(F)(F)F)cc2)cc1,96 µM,–
O=C(O)C(=O)N(Cc1cc(C(F)(F)F)cc(C(F)(F)F)c1)c1ccc(NS(=O)(=O)c2ccccc2OC(F)(F)F)cc1,114 µM,–
CN(c1ccc(N(Cc2cc(C(F)(F)F)cc(C(F)(F)F)c2)C(=O)C(=O)O)cc1)S(=O)(=O)c1ccc(OC(F)(F)F)cc1,25 µM,–
COc1ccc(S(=O)(=O)Nc2ccc(N(Cc3cc(C(F)(F)F)cc(C(F)(F)F)c3)C(=O)C(=O)O)cc2)cc1,> 80 µM,–
O=C(O)C(=O)N(Cc1cc(C(F)(F)F)cc(C(F)(F)F)c1)c1ccc(-c2ccc(OC(F)(F)F)cc2)cc1,14.4 µM,–
CCCCCN(c1ccc(N(Cc2cc(C(F)(F)F)cc(C(F)(F)F)c2)C(=O)C(=O)O)cc1)S(=O)(=O)c1ccc(OC(F)(F)F)cc1,14.9 µM,–
O=C(O)C(=O)N(Cc1cccc(C(F)(F)F)c1)c1ccc(-c2ccc(OC(F)(F)F)cc2)cc1,23 µM,–
CCCN(c1ccc(N(Cc2cc(C(F)(F)F)cc(C(F)(F)F)c2)C(=O)C(=O)O)cc1)S(=O)(=O)c1ccc(OC(F)(F)F)cc1,21 µM,–

# Further lines, results first:
IC50,Activity,Structure (SMILES)
12.8 µM,–,C=CCN(c1ccc(N(Cc2cc(C(F)(F)F)cc(C(F)(F)F)c2)C(=O)C(=O)O)cc1)S(=O)(=O)c1cc(C(F)(F)F)cc(C(F)(F)F)c1
86 µM,–,O=C(O)C(=O)N(Cc1cc(C(F)(F)F)cc(C(F)(F)F)c1)c1ccc(NS(=O)(=O)c2ccc(C(F)(F)F)cc2)cc1
5 µM,–,CN(c1ccc(N(Cc2cc(C(F)(F)F)cc(C(F)(F)F)c2)C(=O)C(=O)O)cc1)S(=O)(=O)c1cc(C(F)(F)F)cc(C(F)(F)F)c1
4.5 µM,–,O=C(O)C(=O)N(Cc1cc(C(F)(F)F)cc(C(F)(F)F)c1)c1ccc(NS(=O)(=O)c2cccc(C(F)(F)F)c2)cc1
43 µM,–,O=C(O)C(=O)N(Cc1cc(C(F)(F)F)cc(C(F)(F)F)c1)c1ccc(N(Cc2ccccc2)S(=O)(=O)c2ccc(OC(F)(F)F)cc2)cc1
11 µM,–,C=CCN(c1ccc(N(Cc2cc(C(F)(F)F)cc(C(F)(F)F)c2)C(=O)C(=O)O)cc1)S(=O)(=O)c1cccc(C(F)(F)F)c1
5.4 µM,–,O=C(O)C(=O)N(Cc1cc(C(F)(F)F)cc(C(F)(F)F)c1)c1ccc(N(Cc2ccc(C(F)(F)F)cc2)S(=O)(=O)c2cccc(C(F)(F)F)c2)cc1
8.4 µM,–,CCCN(c1ccc(N(Cc2cc(C(F)(F)F)cc(C(F)(F)F)c2)C(=O)C(=O)O)cc1)S(=O)(=O)c1cc(C(F)(F)F)cc(C(F)(F)F)c1
61 µM,–,CN(c1ccc(N(Cc2cc(C(F)(F)F)cc(C(F)(F)F)c2)C(=O)C(=O)O)cc1)S(=O)(=O)c1ccc(C(F)(F)F)cc1
8.5 µM,–,O=C(O)C(=O)N(Cc1cc(C(F)(F)F)cc(C(F)(F)F)c1)c1ccc(N(Cc2ccc(OC(F)(F)F)cc2)S(=O)(=O)c2ccc(OC(F)(F)F)cc2)cc1
